# Reference: ChEMBL document CHEMBL4842372, “Discovery of ARD-2585 as an Exceptionally Potent and Orally Active PROTAC Degrader of Androgen Receptor for the Treatment of Advanced Prostate Cancer” (J Med Chem, 2021)
# pIC50: −log10 of the molar value. Calls of active or inactive are those of the source. The rule behind the calls is not given here.
# Legend:
# VCaP [1] = experiment: Growth inhibition of human VCaP cells assessed as cell viability by WST-8 assay; assay type: functional, cell-based
# VCaP [2] = experiment: Antitumor activity against human VCaP cells xenografted in CB17:SCID mouse assessed as reduction in AR protein level in tumor at 20 mg/kg, po measured for 6 to 24 hrs by Western blot analysis; assay type: functional, organism-based; conditions: time 6-24 hrs
# How it was run: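 VCaP xenografts in male CB17 SCID mice grown to about 200 mm3; single oral gavage dose of 20 mg/kg in 100% PEG200; tumors collected at 6 and 24 h, RIPA lysates blotted for AR with GAPDH as loading control, band intensity normalised to loading control.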
# [3] = Drug distribution in plasma of CB17:SCID mouse xenografted with human VCaP cells at 20 mg/kg, po measured at 6 hrs by LCMS analysis; assay type: ADME, organism-based
# How it was run: (§1)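 Tumor-bearing male CB17 SCID mice (VCaP xenografts) given one 20 mg/kg oral dose in 100% PEG200, three mice per time point; plasma, tumor, liver, kidney, prostate and heart taken at 1, 6 and 24 h; tissues homogenised in water/acetonitrile, protein precipitated with cold acetonitrile, drug quantified by LC–MS/MS; ratios are tissue over plasma level.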
# [4] = Drug distribution in plasma of CB17:SCID mouse xenografted with human VCaP cells at 20 mg/kg, po measured at 24 hrs by LCMS analysis; assay type: ADME, organism-based; how it was run: as §1
# [5] = Drug distribution in prostate gland of CB17:SCID mouse xenografted with human VCaP cells at 20 mg/kg, po measured at 6 hrs by LCMS analysis; assay type: ADME, organism-based; conditions: read-out: Drug uptake; how it was run: as §1
# [6] = Drug distribution in tumor of CB17:SCID mouse xenografted with human VCaP cells at 20 mg/kg, po measured at 6 hrs by LCMS analysis; assay type: ADME, organism-based, Neoplasm; conditions: read-out: Drug uptake; how it was run: as §1
# VCaP [7] = experiment: Antitumor activity against human VCaP cells xenografted in CB17:SCID mouse assessed as reduction in AR protein level in tumor at 10 mg/kg, po for 3 days measured at 6 hrs by Western blot analysis; assay type: functional; conditions: 72 h, time 3 day
# How it was run: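 Male CB17 SCID mice bearing subcutaneous VCaP tumors (5 × 10^6 cells in Matrigel); dosed by oral gavage in 100% PEG200 at 10 mg/kg daily for 3 days; tumors harvested 3, 6 and 24 h post-dose, lysed in RIPA, Western blot for AR with GAPDH loading control, bands quantified by densitometry relative to loading control.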
# [8] = Drug distribution in tumor of CB17:SCID mouse xenografted with human VCaP cells at 20 mg/kg, po measured at 1 hrs by LCMS analysis; assay type: ADME, organism-based, Neoplasm; conditions: read-out: Drug uptake; how it was run: as §1
# [9] = Drug distribution in CB17:SCID mouse xenografted with human VCaP cells assessed as tumor to plasma ratio at 20 mg/kg, po measured at 1 hrs by LCMS analysis; assay type: ADME, organism-based; how it was run: as §1
# [10] = Drug distribution in kidney of CB17:SCID mouse xenografted with human VCaP cells at 20 mg/kg, po measured at 1 hrs by LCMS analysis; assay type: ADME, organism-based; conditions: read-out: Drug uptake; how it was run: as §1
# [11] = Drug distribution in CB17:SCID mouse xenografted with human VCaP cells assessed as kidney to plasma ratio at 20 mg/kg, po measured at 1 hrs by LCMS analysis; assay type: ADME, organism-based; how it was run: as §1
# [12] = Drug distribution in prostate gland of CB17:SCID mouse xenografted with human VCaP cells at 20 mg/kg, po measured at 1 hrs by LCMS analysis; assay type: ADME, organism-based; conditions: read-out: Drug uptake; how it was run: as §1
# [13] = Drug distribution in CB17:SCID mouse xenografted with human VCaP cells assessed as heart to plasma ratio at 20 mg/kg, po measured at 1 hrs by LCMS analysis; assay type: ADME, organism-based; how it was run: as §1
# [14] = Drug distribution in liver of CB17:SCID mouse xenografted with human VCaP cells at 20 mg/kg, po measured at 6 hrs by LCMS analysis; assay type: ADME, organism-based; conditions: read-out: Drug uptake; how it was run: as §1
# [15] = Drug distribution in CB17:SCID mouse xenografted with human VCaP cells assessed as liver to plasma ratio at 20 mg/kg, po measured at 24 hrs by LCMS analysis; assay type: ADME, organism-based; how it was run: as §1
# VCaP [16] = experiment: Antitumor activity against human VCaP cells xenografted in CB17:SCID mouse assessed as tumor growth inhibition at 20 mg/kg, po treated for 37 days relative to control; assay type: functional; conditions: 888 h, time 37 day, read-out: TGI
# [17] = molecular target: T1, Protein cereblon/Androgen receptor (Homo sapiens, UniProt P10275+Q96SW2); experiment: Protac activity at CRBN/AR in human VCaP cells assessed as reduction in AR protein level at 0.1 nM after 24 hrs by Western blot analysis relative to control; assay type: cell-based
# How it was run: (§2)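 Western blot of AR after 24 h exposure to a concentration series in ATCC-derived cells, all with 10% FBS at 37 °C and 5% CO2: LNCaP and 22Rv1 in RPMI1640, VCaP in DMEM with Glutamax, MDA-PCa-2b in F-12K. Lysis in RIPA with protease and phosphatase inhibitors, then 4–12% SDS-PAGE and PVDF transfer. Band minus background is normalised to GAPDH.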
# [18] = tested on: Protein cereblon/Androgen receptor (Homo sapiens), P10275+Q96SW2 [T878A]; experiment: Protac activity at CRBN/AR T878A mutant in human LNCaP cells assessed as reduction in AR protein level at 0.3 nM after 24 hrs by Western blot analysis relative to control; assay type: cell-based; how it was run: as §2
# [19] = molecular target: T1, Protein cereblon/Androgen receptor; experiment: Protac activity at CRBN/AR in human 22Rv1 cells assessed as reduction in AR protein level at 0.1 nM after 24 hrs by Western blot analysis relative to control; assay type: cell-based; how it was run: as §2
# [20] = molecular target: T1, Protein cereblon/Androgen receptor; experiment: Protac activity at CRBN/AR in human 22Rv1 cells assessed as maximal AR degradation at 0.1 nM after 24 hrs by Western blot analysis relative to control; assay type: cell-based; how it was run: as §2
# [21] = molecular target: T1, Protein cereblon/Androgen receptor; experiment: Protac activity at CRBN/AR in human MDA-PCa-2b cells assessed as maximal AR degradation at 1 nM after 24 hrs by Western blot analysis relative to control; assay type: cell-based; how it was run: as §2
# [22] = molecular target: T1, Protein cereblon/Androgen receptor; experiment: Protac activity at CRBN/AR in human VCaP cells assessed as reduction in AR protein level at 3 nM after 24 hrs by Western blot analysis relative to control; assay type: cell-based; how it was run: as §2
# [23] = molecular target: T1, Protein cereblon/Androgen receptor; experiment: Protac activity at CRBN/AR in human VCaP cells assessed as reduction in AR protein level at 100 nM after 3 hrs in presence of MG-132 by Western blot analysis
# [24] = tested on: Protein cereblon/Androgen receptor (Homo sapiens), P10275+Q96SW2 [T878A]; experiment: Protac activity at CRBN/AR T878A mutant in human LNCaP cells assessed as reduction in AR protein level at 100 nM after 3 hrs in presence of MLN4924 by Western blot analysis
# [25] = molecular target: T1, Protein cereblon/Androgen receptor; experiment: Protac activity at CRBN/AR in human VCaP cells assessed as reduction in AR protein level at 100 nM after 3 hrs in presence of N-((1r,4r)-4-((3-chloro-4-cyanophenyl)(methyl)amino)cyclohexyl)-4-(4-methylpiperazin-1-yl)benzamide by Western blot analysis
# T1 sequence (P10275 whole entry, looked up): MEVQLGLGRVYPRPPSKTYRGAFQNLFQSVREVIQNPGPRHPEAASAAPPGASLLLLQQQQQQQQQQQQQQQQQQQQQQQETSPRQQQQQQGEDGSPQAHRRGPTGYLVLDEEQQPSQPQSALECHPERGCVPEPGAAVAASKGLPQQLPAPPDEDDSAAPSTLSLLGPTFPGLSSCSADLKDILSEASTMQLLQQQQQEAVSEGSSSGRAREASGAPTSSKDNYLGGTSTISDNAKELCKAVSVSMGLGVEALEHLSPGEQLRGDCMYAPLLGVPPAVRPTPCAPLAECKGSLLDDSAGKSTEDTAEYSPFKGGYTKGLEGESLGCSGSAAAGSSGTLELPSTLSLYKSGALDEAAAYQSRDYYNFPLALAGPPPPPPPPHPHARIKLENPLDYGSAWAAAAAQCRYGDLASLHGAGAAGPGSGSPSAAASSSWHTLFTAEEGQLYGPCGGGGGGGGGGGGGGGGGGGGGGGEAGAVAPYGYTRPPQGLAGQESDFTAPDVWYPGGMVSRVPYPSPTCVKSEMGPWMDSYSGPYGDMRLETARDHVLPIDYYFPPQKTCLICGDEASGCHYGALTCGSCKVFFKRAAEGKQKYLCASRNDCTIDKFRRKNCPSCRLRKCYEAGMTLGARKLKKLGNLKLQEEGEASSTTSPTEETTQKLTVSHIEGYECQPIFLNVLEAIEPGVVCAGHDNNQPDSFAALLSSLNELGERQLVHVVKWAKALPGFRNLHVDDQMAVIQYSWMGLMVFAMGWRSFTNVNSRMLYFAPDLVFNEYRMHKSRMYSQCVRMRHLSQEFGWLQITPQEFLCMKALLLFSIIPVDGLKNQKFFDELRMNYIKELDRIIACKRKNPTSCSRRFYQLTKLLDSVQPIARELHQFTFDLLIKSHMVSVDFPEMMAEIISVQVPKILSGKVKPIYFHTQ
# T1 sequence (Q96SW2 whole entry, looked up): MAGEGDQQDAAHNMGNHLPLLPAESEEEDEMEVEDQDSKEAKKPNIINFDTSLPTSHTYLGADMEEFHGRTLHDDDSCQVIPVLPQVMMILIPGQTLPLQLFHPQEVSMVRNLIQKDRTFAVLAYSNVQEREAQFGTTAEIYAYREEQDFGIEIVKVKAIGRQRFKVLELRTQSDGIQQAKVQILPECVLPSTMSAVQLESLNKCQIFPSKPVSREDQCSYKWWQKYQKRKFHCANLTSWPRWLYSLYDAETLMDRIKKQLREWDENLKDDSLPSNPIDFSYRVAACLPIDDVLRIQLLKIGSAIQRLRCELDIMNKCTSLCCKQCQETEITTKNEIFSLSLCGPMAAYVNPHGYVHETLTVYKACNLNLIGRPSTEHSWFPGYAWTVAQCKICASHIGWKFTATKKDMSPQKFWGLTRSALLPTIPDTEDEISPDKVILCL
smiles,measurement,setting,value
CN(c1ccc(C#N)c(Cl)c1)[C@H]1CC[C@H](NC(=O)c2ccc(N3CCN(C4CN(c5ccc6c(c5)C(=O)N(C5CCC(=O)NC5=O)C6=O)C4)CC3)cc2)CC1 (stereo not given in full),pIC50,VCaP [1],8.82
same,inhibition,VCaP [2],Active
same,concentration at 6 h,[3],87 ng/mL
same,concentration at 24 h,[4],102 ng/mL
same,concentration at 6 h,[5],76 ng/g
same,concentration at 6 h,[6],201 ng/g
same,inhibition in vivo at 10 mg/kg,VCaP [7],60%
same,concentration at 1 h,[8],47 ng/g
same,Kp at 1 h,[9],0.7
same,concentration at 1 h,[10],437 ng/g
same,Kp at 1 h,[11],6.2
same,concentration at 1 h,[12],25 ng/g
same,Kp at 1 h,[13],3
same,concentration at 6 h,[14],3510 ng/g
same,Kp at 24 h,[15],32.1
same,inhibition in vivo at 20 mg/kg,VCaP [16],74.3%
same,inhibition,[17],> 80%
same,inhibition,[18],> 80%
same,inhibition,[19],> 80%
same,Emax,[20],> 95%
same,Emax,[21],> 95%
same,inhibition,[22],80%
same,Activity,[23],inactive
same,Activity,[24],inactive
same,Activity,[25],inactive
